Data set [1] deals with PBMC. In words: Antiinflammatory activity in human PBMC assessed as inhibition of LPS-induced TNF-alpha production after 16 hrs by AlphaLisa assay. In kind it is functional, cell-based.
Data set [2] in a line: Cytotoxicity against primary human […] keratinocytes assessed as inhibition of cell viability at 10 uM preincubated for 2 hrs followed by cytokine addition measured after 72 hrs by PrestoBlue staining based fluorescence assay relative to control. The note with it: read-out: Imax. Details: species or system Keratinocyte.
Data set [3] relates to Keratinocyte. In words: Antiinflammatory activity in primary human […] keratinocytes assessed as inhibition of IL-17A/TNF-alpha induced IL-8 production at 10 uM preincubated for 2 hrs followed by cytokine addition measured after 72 hrs by HTRF assay relative to control. The class given is functional. A general note: Time-resolved FRET reads energy transfer from a long-lived donor to a nearby acceptor.

Data set [4] has as its system Keratinocyte. In words: Antiinflammatory activity in primary human […] keratinocytes assessed as inhibition of IL-17A/TNF-alpha induced IL-8 production preincubated for 2 hrs followed by cytokine addition measured after 72 hrs by HTRF assay. The class given is functional, cell-based. The method in brief:
(§1)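 Primary human keratinocytes were stimulated with IL-17, and the inflammatory response was read as increased IL-8 secretion. Cell viability was measured in the same cells as a secondary readout to separate specific inhibition from cytotoxicity. Betamethasone served as the assay control. Maximal inhibition of IL-8 release or of viability was recorded alongside IC50 where calculated.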

The subject of data set [5] is Keratinocyte. In words: Cytotoxicity against primary human […] keratinocytes assessed as inhibition of cell viability preincubated for 2 hrs followed by cytokine addition measured after 72 hrs by PrestoBlue staining based fluorescence assay. The procedure, abridged: as §1
Setting [6] is: Homo sapiens, Keratinocyte, read-out: IC50.

The source made the active and inactive calls. No cut-off for these calls is given here.

By IC50 is commonly meant the concentration that inhibits the measured activity by half. `CC1=C2[C@H](/C=C(\C)C(=O)NCCN3CCOCC3)CC[C@@H](C)[C@H]2CC1`: the inhibition entry in data set [1] is “inactive”. Also, the inhibition at 72 h, 10 µM in data set [2] was 12%. For the same compound, the Imax in data set [3] was 17%. Moreover, the IC50 entry in data set [4] (keratinocyte) and in data set [5] (keratinocyte) was “Not Active” throughout.

In the case of `CC1=C2[C@H](/C=C(\C)C(=O)NCc3cccc(F)c3)CC[C@@H](C)[C@H]2CC1`, the inhibition result in data set [1] was “inactive”. Moreover, the inhibition at 72 h, 10 µM in data set [2] was 67%. Moreover, the Imax in data set [3] turned out to be 79%. In addition, the results for the IC50 in data set [4] (setting [6]) and in data set [5] (setting [6]) were 4.7 µM and 9.6 µM, respectively.

Turning to `CC1=C2[C@H](/C=C(\C)C(=O)NCc3ccccc3F)CC[C@@H](C)[C@H]2CC1`, in data set [1], the inhibition result is “inactive”. The inhibition at 72 h, 10 µM in data set [2] came out at 72%. In addition, the Imax in data set [3] came out at 85%. Further, the IC50 in data set [4] (setting [6]) worked out at 2.8 µM; in data set [5] (setting [6]), 8.7 µM.

Regarding `CC1=C2[C@H](/C=C(\C)C(=O)NCc3ccc(F)cc3)CC[C@@H](C)[C@H]2CC1`, in data set [1], the inhibition entry is “inactive”. The inhibition at 72 h, 10 µM in data set [2] was 61%. The Imax in data set [3] is 70%. Also, the IC50 in data set [4] (setting [6]) is 4.9 µM; in data set [5] (setting [6]) it was 9.6 µM.

Regarding `CC1=C2[C@H](/C=C(\C)C(=O)O)CC[C@@H](C)[C@H]2CC1` [VALERENIC ACID], the inhibition entry in data set [1] was “inactive”. In data set [2], the inhibition at 72 h, 10 µM was found to be 15%. Moreover, the Imax in data set [3] amounted to 4%. Moreover, the IC50 entry in data set [5] (keratinocyte) is “Not Active”.

Consider `CC1=C2[C@H](/C=C(\C)C(=O)NCCc3ccc(Br)cc3)CC[C@@H](C)[C@H]2CC1`, for which the inhibition result in data set [1] was “inactive”. Moreover, the inhibition at 72 h, 10 µM in data set [2] stood at 24%. For the same compound, the Imax in data set [3] stood at 60%. The results for the half-maximal inhibitory concentration (IC50) in data set [4] (setting [6]) and in data set [5] (keratinocyte) were 8.3 µM and “Not Active”, respectively.

Turning to `CC1=C2[C@H](/C=C(\C)C(=O)NCCc3ccccc3)CC[C@@H](C)[C@H]2CC1`, in data set [1], the inhibition result is “inactive”. Besides, in data set [2], the inhibition at 72 h, 10 µM is 11%. In data set [3], the Imax stood at 64%. The IC50 in data set [4] (setting [6]) was 7.5 µM; in data set [5] (keratinocyte), “Not Active”.

Regarding `CC1=C2[C@H](/C=C(\C)C(=O)NCc3ccccc3)CC[C@@H](C)[C@H]2CC1`, in data set [1], the inhibition result was “inactive”. Besides, the inhibition at 72 h, 10 µM in data set [2] was found to be 72%. Further, the Imax in data set [3] came to 84%. Besides, the IC50 in data set [4] (setting [6]) is 2.9 µM; in data set [5] (setting [6]), 9 µM.

In the case of `C[C@H]1C[C@H]2[C@@H]3CCC4=CC(=O)C=C[C@]4(C)[C@@]3(F)[C@@H](O)C[C@]2(C)[C@@]1(O)C(=O)CO` [BETAMETHASONE], the Imax in data set [3] is on record as 49%. For the same compound, the IC50 in data set [5] (setting [6]) was found to be 0.3 µM.

Take `CC1=C2[C@H](/C=C(\C)C(=O)NCCc3ccccn3)CC[C@@H](C)[C@H]2CC1`: the inhibition entry in data set [1] is “inactive”. Also, in data set [2], the inhibition at 72 h, 10 µM came out at 20%. In addition, the Imax in data set [3] is listed as 14%. In addition, the IC50 result in data set [4] (keratinocyte) and in data set [5] (keratinocyte) was “Not Active” in each case.

In the case of `CC1=C2[C@H](/C=C(\C)C(=O)NCCc3ccc(F)cc3)CC[C@@H](C)[C@H]2CC1`, the inhibition result in data set [1] was “inactive”. Further, the inhibition at 72 h, 10 µM in data set [2] amounted to 17%. Moreover, in data set [3], the Imax was 44%. In addition, the IC50 entry in data set [4] (keratinocyte) and in data set [5] (keratinocyte) was “Not Active” in each case.

With `CC1=C2[C@H](/C=C(\C)C(=O)NCCC(C)C)CC[C@@H](C)[C@H]2CC1`, the inhibition result in data set [1] was “inactive”. Besides, in data set [2], the inhibition at 72 h, 10 µM was 9%. Besides, in data set [3], the Imax worked out at 22%. The IC50 entry in data set [4] (keratinocyte) and in data set [5] (keratinocyte) was “Not Active” throughout.

As for `COCCNC(=O)/C(C)=C/[C@@H]1CC[C@@H](C)[C@H]2CCC(C)=C12`, in data set [1], the inhibition entry was “inactive”. Besides, the inhibition at 72 h, 10 µM in data set [2] came out at 7%. Besides, the Imax in data set [3] amounted to 30%. Moreover, the IC50 result in data set [4] (keratinocyte) and in data set [5] (keratinocyte) was “Not Active” each time.

The record behind these values is ChEMBL document CHEMBL4020800, “The design, synthesis, and anti-inflammatory evaluation of a drug-like library based on the natural product valerenic acid” (Bioorg Med Chem Lett, 2017).
